Laboratory results as given in ChEMBL document CHEMBL1153764, “A facile one-pot green synthesis and antibacterial activity of 2-amino-4H-pyrans and 2-amino-5-oxo-5,6,7,8-tetrahydro-4H-chromenes” (2009).
Values after ≈ are worked out from the molar mass of the structure shown.

Assays:
Format in all cases: functional
Escherichia coli [1] = experiment: Antibacterial activity against Escherichia coli MTCC 41 at 128 ug/ml after 16 hrs by disc diffusion method; conditions: MTCC 41, 16 h, read-out: IZ
Outline: (§1)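 Disc diffusion zone-of-inhibition assay. The bacterial isolate was spread evenly over the surface of an agar plate. A filter disc loaded with a known amount of compound was placed on the surface, and the compound diffused into the surrounding agar. Plates were incubated 16 h until a bacterial lawn formed, and the zone of inhibition around the disc was then assessed.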

Staphylococcus aureus [2] = experiment: Antibacterial activity against Staphylococcus aureus MTCC 1144 at 64 ug/ml after 16 hrs by disc diffusion method; conditions: MTCC 1144, 16 h, read-out: IZ; outline: as §1
Staphylococcus aureus [3] = experiment: Antibacterial activity against Staphylococcus aureus MTCC 1144 after 12 to 16 hrs
Outline: (§2)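 Tube broth dilution MIC. Tubes were inoculated with the bacterial strain and incubated 12–16 h. Growth was scored visually: a turbid tube means growth, a clear tube means no growth. MIC is the lowest concentration with no growth.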

Staphylococcus aureus [4] = experiment: Antibacterial activity against Staphylococcus aureus MTCC 1144 at 128 ug/ml after 16 hrs by disc diffusion method; conditions: MTCC 1144, 16 h, read-out: IZ; outline: as §1
Pseudomonas putida [5] = experiment: Antibacterial activity against Pseudomonas putida MTCC 1072 after 12 to 16 hrs; outline: as §2
Escherichia coli [6] = experiment: Antibacterial activity against Escherichia coli MTCC 41 after 12 to 16 hrs; outline: as §2
Escherichia coli [7] = experiment: Antibacterial activity against Escherichia coli MTCC 41 at 64 ug/ml after 16 hrs by disc diffusion method; conditions: MTCC 41, 16 h, read-out: IZ; outline: as §1
Pseudomonas putida [8] = experiment: Antibacterial activity against Pseudomonas putida MTCC 1072 at 64 ug/ml after 16 hrs by disc diffusion method; conditions: MTCC 1072, 16 h, read-out: IZ; outline: as §1
Pseudomonas putida [9] = experiment: Antibacterial activity against Pseudomonas putida MTCC 1072 at 128 ug/ml after 16 hrs by disc diffusion method; conditions: MTCC 1072, 16 h, read-out: IZ; outline: as §1

MIC (Staphylococcus aureus [3])	MIC (Pseudomonas putida [5])	MIC (Escherichia coli [6])	SMILES	zone of inhibition at 128 µg/mL (Escherichia coli [1])	zone of inhibition at 64 µg/mL (Staphylococcus aureus [2])	zone of inhibition at 128 µg/mL (Staphylococcus aureus [4])	zone of inhibition at 64 µg/mL (Escherichia coli [7])	zone of inhibition at 64 µg/mL (Pseudomonas putida [8])	zone of inhibition at 128 µg/mL (Pseudomonas putida [9])
> 128 µg/mL	> 128 µg/mL	> 128 µg/mL	CCOC(=O)C1=C(C)OC(N)=C(C#N)C1c1ccc([N+](=O)[O-])cc1 (stereo not drawn)	< 1 mm	< 1 mm	< 1 mm	< 1 mm	< 1 mm	< 1 mm
128 µg/mL (≈ 389 µM)	128 µg/mL (≈ 389 µM)	128 µg/mL (≈ 389 µM)	CC1(C)CC(=O)C2=C(C1)OC(N)=C(C#N)C2c1ccc(Cl)cc1 (stereo not drawn)	> 3 mm	> 2 mm	> 3 mm	> 2 mm	> 2 mm	> 3 mm
> 128 µg/mL	128 µg/mL (≈ 415 µM)	> 128 µg/mL	Cc1ccc(C2C(C#N)=C(N)OC3=C2C(=O)CC(C)(C)C3)cc1 (stereo not drawn)	> 2 mm	> 2 mm	> 2 mm	> 2 mm	> 2 mm	> 3 mm
> 128 µg/mL	64 µg/mL (≈ 206 µM)	128 µg/mL (≈ 412 µM)	CC1(C)CC(=O)C2=C(C1)OC(N)=C(C#N)C2c1cccc(O)c1 (stereo not drawn)	> 3 mm	> 2 mm	> 2 mm	> 2 mm	> 3 mm	> 3 mm
> 128 µg/mL	> 128 µg/mL	> 128 µg/mL	CC1(C)CC(=O)C2=C(C1)OC(N)=C(C#N)C2c1ccccc1 (stereo not drawn)	> 2 mm	< 1 mm	< 1 mm	< 1 mm	> 2 mm	> 2 mm
> 128 µg/mL	128 µg/mL (≈ 395 µM)	64 µg/mL (≈ 197 µM)	COc1ccc(C2C(C#N)=C(N)OC3=C2C(=O)CC(C)(C)C3)cc1 (stereo not drawn)	> 3 mm	> 2 mm	> 2 mm	> 3 mm	> 2 mm	> 3 mm
128 µg/mL (≈ 377 µM)	128 µg/mL (≈ 377 µM)	128 µg/mL (≈ 377 µM)	CC1(C)CC(=O)C2=C(C1)OC(N)=C(C#N)C2c1cccc([N+](=O)[O-])c1 (stereo not drawn)	> 3 mm	> 2 mm	> 3 mm	< 1 mm	< 1 mm	> 3 mm
64 µg/mL (≈ 189 µM)	128 µg/mL (≈ 377 µM)	64 µg/mL (≈ 189 µM)	CC1(C)CC(=O)C2=C(C1)OC(N)=C(C#N)C2c1ccc([N+](=O)[O-])cc1 (stereo not drawn)	> 3 mm	> 3 mm	> 3 mm	> 3 mm	< 1 mm	> 3 mm
> 128 µg/mL	> 128 µg/mL	> 128 µg/mL	CCOC(=O)C1=C(C)OC(N)=C(C#N)C1c1cccc([N+](=O)[O-])c1 (stereo not drawn)	< 1 mm	< 1 mm	< 1 mm	< 1 mm	< 1 mm	< 1 mm
128 µg/mL (≈ 450 µM)	128 µg/mL (≈ 450 µM)	64 µg/mL (≈ 225 µM)	CCOC(=O)C1=C(C)OC(N)=C(C#N)C1c1ccccc1 (stereo not drawn)	> 3 mm	< 1 mm	> 3 mm	> 3 mm	< 1 mm	> 3 mm
128 µg/mL (≈ 402 µM)	128 µg/mL (≈ 402 µM)	128 µg/mL (≈ 402 µM)	CCOC(=O)C1=C(C)OC(N)=C(C#N)C1c1cccc(Cl)c1 (stereo not drawn)	> 3 mm	< 1 mm	> 3 mm	< 1 mm	< 1 mm	> 3 mm
> 128 µg/mL	> 128 µg/mL	> 128 µg/mL	CCOC(=O)C1=C(C)OC(N)=C(C#N)C1c1ccc(Cl)cc1 (stereo not drawn)	< 1 mm	< 1 mm	< 1 mm	< 1 mm	< 1 mm	< 1 mm
> 128 µg/mL	> 128 µg/mL	> 128 µg/mL	CCOC(=O)C1=C(C)OC(N)=C(C#N)C1c1ccc(C)cc1 (stereo not drawn)	< 1 mm	< 1 mm	< 1 mm	< 1 mm	< 1 mm	< 1 mm
> 128 µg/mL	128 µg/mL (≈ 426 µM)	> 128 µg/mL	CCOC(=O)C1=C(C)OC(N)=C(C#N)C1c1cccc(O)c1 (stereo not drawn)	< 1 mm	< 1 mm	< 1 mm	< 1 mm	< 1 mm	> 3 mm
128 µg/mL (≈ 407 µM)	128 µg/mL (≈ 407 µM)	128 µg/mL (≈ 407 µM)	CCOC(=O)C1=C(C)OC(N)=C(C#N)C1c1ccc(OC)cc1 (stereo not drawn)	> 3 mm	< 1 mm	> 3 mm	< 1 mm	< 1 mm	> 3 mm

SMILES	MIC (Staphylococcus aureus [3])	MIC (Pseudomonas putida [5])	MIC (Escherichia coli [6])	zone of inhibition at 128 µg/mL (Escherichia coli [1])	zone of inhibition at 64 µg/mL (Staphylococcus aureus [2])	zone of inhibition at 128 µg/mL (Staphylococcus aureus [4])	zone of inhibition at 64 µg/mL (Escherichia coli [7])	zone of inhibition at 64 µg/mL (Pseudomonas putida [8])	zone of inhibition at 128 µg/mL (Pseudomonas putida [9])
CC1(C)S[C@@H]2[C@H](NC(=O)[C@H](N)c3ccccc3)C(=O)N2[C@H]1C(=O)O [AMPICILLIN]	–	> 256 µg/mL	16 µg/mL (≈ 45.8 µM)	> 5 mm	> 5 mm	> 5 mm	> 5 mm	0 mm	0 mm
